pIC50: −log10 of the molar value. Where “and” joins values, the source holds several entries; their conditions need not be identical. Identical values can stand only once.
Key:
[1] = target: T1, Receptor tyrosine-protein kinase erbB-2 (Homo sapiens, UniProt P04626); experiment: Inhibition of heregulin-stimulated autophosphorylation of ERBB2 receptor kinase in MDA-MB-453 cells.; format: cell-based
Method in brief: (§1)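 MDA-MB-453 cells in αMEM/F12 with 10% FBS were grown to 90% confluency and held serum-free for 18 h. Cells were treated 1 h with varied inhibitor concentrations, then stimulated 5 min with heregulin (10 ng/mL) and lysed in boiling Laemmli buffer. Read-out was SDS-PAGE and antiphosphotyrosine Western blot with [125I]protein A detection and laser densitometry. IC50 is the average of two experiments.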

[2] = target: T2, Epidermal growth factor receptor (Homo sapiens, UniProt P00533)
[3] = target: T2, Epidermal growth factor receptor; remark: listed apart in the source
[4] = tested on: NCI-H125; experiment: In vivo activity against H125 xenograft in nude mice, ratio of treated/control median tumor mass at 50 mg/kg peroral dose; format: functional; conditions: route oral
Method in brief: (§2)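 Nude (NCr nu/nu) mice of 18–22 g were randomized and implanted sc in the right axilla with serially passaged A431 or H125 tumor fragments on day 0. Dosing by average cage weight (6 mice/group) ip or po began at 100–150 mg tumor mass. The ip vehicle was 6% dimethylacetamide/94% 50 mM sodium lactate pH 4.0 suspension; later suspensions used 0.5% methylcellulose. T/C = median treated/control tumor mass ×100% on the last therapy day. T−C = days for tumors to reach 750 mg.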

[5] = tested on: NCI-H125; experiment: In vivo activity against H125 xenograft in nude mice, weight change at 50 mg/kg ip dose; format: functional; conditions: route intraperitoneal; method in brief: as §2
[6] = tested on: A-431; experiment: In vivo activity against A431 xenograft in nude mice, ratio of treated/control median tumor mass at 47 mg/kg ip dose; format: functional; conditions: route intraperitoneal; method in brief: as §2
[7] = tested on: A-431; experiment: In vivo activity against A431 xenograft in nude mice, weight change at 1150 mg/kg peroral dose; format: functional; conditions: dose 150 mg/kg; route oral; in the assay text read “150 mg/kg” for “1150 mg/kg”; method in brief: as §2
[8] = tested on: A-431; experiment: In vivo activity against A431 xenograft in nude mice, weight change at 47 mg/kg ip dose; format: functional; conditions: route intraperitoneal; method in brief: as §2
[9] = tested on: NCI-H125; experiment: In vivo activity against H125 xenograft in nude mice, ratio of treated/control median tumor mass at 50 mg/kg ip dose; format: functional; conditions: route intraperitoneal; method in brief: as §2
[10] = tested on: A-431; experiment: Difference in days for treated (T) and control (C) A431 cell tumors to reach 750 mg at 47 mg/kg ip dose; format: functional; conditions: route intraperitoneal; method in brief: as §2
[11] = tested on: A-431; experiment: In vivo activity against A431 xenograft in nude mice, ratio of treated/control median tumor mass at 150 mg/kg peroral dose; format: functional; conditions: route oral; method in brief: as §2
[12] = tested on: NCI-H125; experiment: In vivo activity against H125 xenograft in nude mice, weight change at 250 mg/kg peroral dose; format: functional; conditions: route oral; method in brief: as §2
[13] = tested on: NCI-H125; experiment: Difference in days for treated (T) and control (C) tumors to reach 750 mg at 250 mg/kg peroral dose; format: functional; conditions: route oral; method in brief: as §2
[14] = tested on: NCI-H125; experiment: Difference in days for treated (T) and control (C) H125 cell tumors to reach 750 mg at 50 mg/kg ip dose; format: functional; conditions: route intraperitoneal; method in brief: as §2
[15] = tested on: A-431; experiment: In vivo activity against A431 xenograft in nude mice, ratio of treated/control median tumor mass at 260 mg/kg peroral dose; conditions: route oral
[16] = tested on: A-431; experiment: Difference in days for treated (T) and control (C) A431 cell tumors to reach 750 mg at 260 mg/kg peroral dose; format: functional; conditions: route oral; method in brief: as §2
[17] = tested on: A-431; experiment: In vivo activity against A431 xenograft in nude mice, weight change at 260 mg/kg peroral dose; conditions: route oral
[18] = tested on: Mus musculus; experiment: In vivo activity against tumor xenograft in nude mice, weight change at 75 mg/kg ip dose; format: functional; conditions: route intraperitoneal; method in brief: as §2
[19] = tested on: NCI-H125; experiment: In vivo activity against H125 xenograft in nude mice, ratio of treated/control median tumor mass at 250 mg/kg peroral dose; format: functional; conditions: route oral; method in brief: as §2
[20] = tested on: A-431; experiment: Difference in days for treated (T) and control (C) A431 cell tumors to reach 750 mg at 75 mg/kg ip dose; format: functional; conditions: route intraperitoneal; method in brief: as §2
[21] = tested on: A-431; experiment: In vivo activity against A431 cell tumor xenograft in nude mice at 75 ip mg/kg dose; format: functional; method in brief: as §2
[22] = tested on: A-431; experiment: (§3) In vivo activity against A431 xenograft in nude mice, weight change at 200 mg/kg peroral dose; format: functional, organism-based; design: dose 200 mg/kg; method in brief: as §2
[23] = tested on: A-431; experiment: In vivo activity against A431 xenograft in nude mice, ratio of treated/control median tumor mass at 200 mg/kg peroral dose; format: functional; conditions: route oral; method in brief: as §2
[24] = tested on: NCI-H125; experiment: (§4) In vivo activity against H125 xenograft in nude mice, weight change at 200 mg/kg peroral dose; format: functional; conditions: route oral; method in brief: as §2
[25] = tested on: Mus musculus; experiment: Difference in days for treated (T) and control (C) tumors to reach 750 mg at 200 mg/kg ip dose; format: functional; conditions: route intraperitoneal; method in brief: as §2
[26] = tested on: NCI-H125; experiment: In vivo activity against H125 xenograft in nude mice, ratio of treated/control median tumor mass at 200 mg/kg peroral dose; format: functional; conditions: route oral; method in brief: as §2
[27] = target: T1, Receptor tyrosine-protein kinase erbB-2; experiment: Inhibition of heregulin-stimulated autophosphorylation of erbB2 in MDA-MB-453 cells.; format: cell-based; method in brief: as §1
[28] = tested on: A-431; experiment: as §3; format: functional; conditions: route oral; method in brief: as §2
[29] = tested on: A-431; experiment: In vivo activity against A431 xenograft in nude mice, weight change at 40 mg/kg peroral dose; format: functional; conditions: route oral; method in brief: as §2
[30] = tested on: A-431; experiment: Difference in days for treated (T) and control (C) A431 cell tumors to reach 750 mg at 40 mg/kg peroral dose; format: functional; conditions: route oral; method in brief: as §2
[31] = tested on: Mus musculus; experiment: Difference in days for treated (T) and control (C) tumors to reach 750 mg at 200 mg/kg peroral dose; format: functional; conditions: route oral; method in brief: as §2
[32] = tested on: A-431; experiment: In vivo activity against A431 xenograft in nude mice, ratio of treated/control median tumor mass at 40 mg/kg peroral dose; format: functional; conditions: route oral; method in brief: as §2
[33] = tested on: NCI-H125; experiment: In vivo activity against H125 xenograft in nude mice, weight change at 9.6 mg/kg ip dose; format: functional; conditions: route intraperitoneal
Method in brief: (§5)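 NCr nu/nu mice (18–22 g, 6/dose group) implanted sc in the right axilla with serially passaged H125 NSCLC fragments on day 0. Dosing ip by average cage weight as a fine suspension in 6% dimethylacetamide/94% 50 mM sodium lactate pH 4.0, started at tumor mass 100–150 mg. Read-outs were body weight change and treated-minus-control days to reach 750 mg.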

[34] = tested on: NCI-H125; experiment: Difference in days for treated (T) and control (C) H125 cell tumors to reach 750 mg at 9.6 mg/kg ip dose; format: functional; conditions: route intraperitoneal; method in brief: as §5
[35] = tested on: NCI-H125; experiment: as §4; format: functional, organism-based; design: dose 200 mg/kg; method in brief: as §2
[36] = tested on: A-431; experiment: Difference in days for treated (T) and control (C) A431 cell tumors to reach 750 mg at 12 mg/kg ip dose; format: functional; conditions: route intraperitoneal; method in brief: as §2
[37] = tested on: A-431; experiment: In vivo activity against A431 xenograft in nude mice, ratio of treated/control median tumor mass at 212 mg/kg peroral dose; format: functional; conditions: dose 12 mg/kg; route intraperitoneal; in the assay text read “12 mg/kg intraperitoneal dose” for “212 mg/kg peroral dose”; method in brief: as §2
[38] = tested on: NCI-H125; experiment: In vivo activity against H125 xenograft in nude mice, ratio of treated/control median tumor mass at 9.6 mg/kg peroral dose; format: functional; conditions: route intraperitoneal, in the assay text read “intraperitoneal” for “peroral”
[39] = tested on: A-431; experiment: In vivo activity against A431 xenograft in nude mice, weight change at 12 mg/kg ip dose; format: functional; conditions: route intraperitoneal; method in brief: as §2

T2 sequence (P00533 whole entry): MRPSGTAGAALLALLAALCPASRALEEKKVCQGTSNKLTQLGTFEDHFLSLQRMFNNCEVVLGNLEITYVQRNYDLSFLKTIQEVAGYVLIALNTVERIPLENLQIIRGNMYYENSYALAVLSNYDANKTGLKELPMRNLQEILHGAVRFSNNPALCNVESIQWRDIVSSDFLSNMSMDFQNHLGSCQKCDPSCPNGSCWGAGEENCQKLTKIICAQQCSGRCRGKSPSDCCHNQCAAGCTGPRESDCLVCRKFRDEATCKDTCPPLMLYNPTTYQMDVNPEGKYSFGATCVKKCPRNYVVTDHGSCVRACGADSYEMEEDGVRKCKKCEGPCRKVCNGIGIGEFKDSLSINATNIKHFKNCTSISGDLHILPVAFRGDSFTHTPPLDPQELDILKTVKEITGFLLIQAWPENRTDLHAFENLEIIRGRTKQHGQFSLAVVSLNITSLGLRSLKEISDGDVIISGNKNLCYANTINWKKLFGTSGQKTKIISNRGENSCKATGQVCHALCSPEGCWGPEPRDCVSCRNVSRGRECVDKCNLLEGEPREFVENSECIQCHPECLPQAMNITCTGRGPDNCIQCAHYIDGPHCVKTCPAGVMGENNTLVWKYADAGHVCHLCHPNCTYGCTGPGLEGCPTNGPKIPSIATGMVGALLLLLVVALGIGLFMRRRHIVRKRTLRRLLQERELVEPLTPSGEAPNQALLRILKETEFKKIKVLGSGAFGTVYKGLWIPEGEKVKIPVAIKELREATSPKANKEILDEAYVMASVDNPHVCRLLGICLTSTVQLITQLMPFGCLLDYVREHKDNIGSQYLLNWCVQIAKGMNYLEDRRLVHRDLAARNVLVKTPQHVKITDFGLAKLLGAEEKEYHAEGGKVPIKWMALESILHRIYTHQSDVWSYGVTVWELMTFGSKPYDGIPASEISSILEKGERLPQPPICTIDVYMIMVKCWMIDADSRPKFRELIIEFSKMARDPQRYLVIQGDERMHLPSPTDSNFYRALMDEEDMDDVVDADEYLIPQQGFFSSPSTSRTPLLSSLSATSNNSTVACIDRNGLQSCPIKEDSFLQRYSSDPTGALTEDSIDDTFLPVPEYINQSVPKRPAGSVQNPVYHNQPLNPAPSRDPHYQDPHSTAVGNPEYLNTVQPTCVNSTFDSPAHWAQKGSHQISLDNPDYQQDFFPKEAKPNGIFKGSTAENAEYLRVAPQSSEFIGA
T1 sequence (P04626 whole entry): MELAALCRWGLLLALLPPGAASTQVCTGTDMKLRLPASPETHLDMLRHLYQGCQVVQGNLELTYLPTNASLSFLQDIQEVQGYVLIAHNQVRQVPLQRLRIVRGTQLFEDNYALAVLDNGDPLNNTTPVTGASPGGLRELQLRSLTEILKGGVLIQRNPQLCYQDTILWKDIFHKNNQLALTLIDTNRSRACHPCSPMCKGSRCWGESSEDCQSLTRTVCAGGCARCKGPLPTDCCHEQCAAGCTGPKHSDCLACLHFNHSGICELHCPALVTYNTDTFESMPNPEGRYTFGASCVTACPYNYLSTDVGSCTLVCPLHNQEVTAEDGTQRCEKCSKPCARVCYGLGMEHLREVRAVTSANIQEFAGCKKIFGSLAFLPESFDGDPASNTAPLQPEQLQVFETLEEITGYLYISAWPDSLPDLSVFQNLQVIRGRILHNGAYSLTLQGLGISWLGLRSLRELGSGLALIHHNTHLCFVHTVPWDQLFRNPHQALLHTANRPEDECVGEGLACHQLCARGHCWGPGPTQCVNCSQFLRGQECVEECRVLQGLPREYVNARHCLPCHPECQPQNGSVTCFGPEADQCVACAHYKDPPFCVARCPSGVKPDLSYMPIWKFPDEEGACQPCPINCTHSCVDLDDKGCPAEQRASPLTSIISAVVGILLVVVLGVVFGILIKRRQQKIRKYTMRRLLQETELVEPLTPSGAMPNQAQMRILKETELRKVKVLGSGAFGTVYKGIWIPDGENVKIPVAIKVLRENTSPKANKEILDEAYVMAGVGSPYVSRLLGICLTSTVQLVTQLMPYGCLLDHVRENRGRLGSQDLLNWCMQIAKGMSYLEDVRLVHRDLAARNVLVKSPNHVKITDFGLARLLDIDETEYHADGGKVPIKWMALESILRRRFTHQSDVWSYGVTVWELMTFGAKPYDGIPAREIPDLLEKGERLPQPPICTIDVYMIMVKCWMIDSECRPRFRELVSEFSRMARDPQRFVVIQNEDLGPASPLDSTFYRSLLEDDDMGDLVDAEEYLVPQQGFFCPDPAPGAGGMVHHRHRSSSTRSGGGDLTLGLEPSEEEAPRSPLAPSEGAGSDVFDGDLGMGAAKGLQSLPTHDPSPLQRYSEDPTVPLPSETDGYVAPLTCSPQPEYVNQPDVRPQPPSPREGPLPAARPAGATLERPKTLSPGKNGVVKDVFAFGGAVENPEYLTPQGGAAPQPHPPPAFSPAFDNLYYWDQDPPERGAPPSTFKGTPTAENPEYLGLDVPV

SMILES: C=CC(=O)Nc1ccc2ncnc(Nc3ccc(F)c(Br)c3)c2c1
- pIC50 [1]: 8.14
- pIC50 [2]: 8.57
- pIC50 [3]: 9.16

SMILES: C=CC(=O)Nc1ccc2ncnc(Nc3ccc(Oc4ccccc4)cc3)c2c1
- pIC50 [1]: 8.07

SMILES: C=CC(=O)Nc1ccc2ncnc(N3CCc4ccc(Br)cc43)c2c1
- pIC50 [2]: 8.00

SMILES: C=CC(=O)Nc1ccc2c(Nc3cccc(Br)c3)ncnc2c1
- pIC50 [1]: 7.14
- pIC50 [3]: 9.35

SMILES: C=CC(=O)Nc1ccc2ncnc(Nc3cccc(Br)c3)c2c1
- T/C [4]: 8%
- Weight change [5]: -1.5 g
- pIC50 [1]: 8.24
- T/C [6]: 2%
- Weight change [7]: -1.7 g
- Weight change [8]: -1 g
- T/C [9]: 15%
- T-C [10]: 29 days and 15.7 days
- T/C [11]: 2%

SMILES: C=CC(=O)Nc1ccc2ncnc(Nc3cccc(C)c3)c2c1
- Weight change [12]: -0.1 g
- Weight change [5]: 0 g
- T-C [13]: 10.5 days
- T-C [14]: 11.9 days
- pIC50 [1]: 7.66
- T/C [15]: 3%
- T-C [16]: 28.2 days
- Weight change [17]: -1.3 g
- Weight change [18]: -2.2 g
- T/C [19]: 24%
- T/C [9]: 15%
- T-C [20]: 32.3 days
- T/C [21]: 11%

SMILES: C=CC(=O)Nc1cc2c(Nc3ccc(F)c(Br)c3)ncnc2cn1
- Weight change [22]: Weight gain
- pIC50 [1]: 8.96
- T/C [23]: 13%
- pIC50 [2]: 8.68
- pIC50 [3]: 9.14
- Weight change [24]: -1.8 g
- T-C [25]: 51.1 days and 18.2 days
- T/C [26]: 19%

SMILES: C=CC(=O)Nc1cc2c(Nc3cccc(C)c3)ncnc2cn1
- pIC50 [27]: 8.06

SMILES: C=CC(=O)Nc1cc2c(Nc3ccc(F)c(Cl)c3)ncnc2cn1
- pIC50 [1]: 8.52
- T/C [23]: 12%
- Weight change [28]: -0.3 g
- pIC50 [2]: 8.48
- pIC50 [3]: 9.11
- Weight change [24]: -1.8 g
- T-C [25]: 18.3 days and 12.7 days
- T/C [26]: 27%

SMILES: C=CC(=O)Nc1ccc2ncnc(Nc3ccc(F)c(Cl)c3)c2n1
- pIC50 [1]: 7.92

SMILES: C=CC(=O)Nc1ccc2ncnc(Nc3ccc(F)c(Cl)c3)c2c1
- pIC50 [1]: 8.37
- Weight change [29]: 0 g
- pIC50 [2]: 8.51
- pIC50 [3]: 9.12
- Weight change [24]: -0.3 g
- T-C [30]: 20.8 days
- T/C [26]: 16%
- T-C [31]: 27.4 days
- T/C [32]: 11%

SMILES: C=CC(=O)Nc1ccc2ncnc(Nc3ccc(F)c(Br)c3)c2n1
- pIC50 [1]: 7.59
- pIC50 [2]: 7.74
- pIC50 [3]: 8.92

SMILES: C=CC(=O)Nc1cc2c(Nc3cccc(Br)c3)ncnc2cn1
- pIC50 [1]: 8.41
- Weight change [33]: -1.3 g
- T-C [34]: 8.7 days
- T-C [25]: 24.3 days and 16.5 days
- T/C ([26]; 200 mg/kg): 11% and 20%
- Weight change [35]: Weight gain
- T-C [36]: 12 days
- T/C [37]: 17%
- T/C [38]: 26%
- Weight change [39]: -2.4 g
